Nine compounds from publication PMC9064382 (RSC Advances, 2019) can be followed below.

For data set [1], the target named is T1, hOCT1 (Homo sapiens, UniProt O15245).
T1 sequence (O15245 1-554): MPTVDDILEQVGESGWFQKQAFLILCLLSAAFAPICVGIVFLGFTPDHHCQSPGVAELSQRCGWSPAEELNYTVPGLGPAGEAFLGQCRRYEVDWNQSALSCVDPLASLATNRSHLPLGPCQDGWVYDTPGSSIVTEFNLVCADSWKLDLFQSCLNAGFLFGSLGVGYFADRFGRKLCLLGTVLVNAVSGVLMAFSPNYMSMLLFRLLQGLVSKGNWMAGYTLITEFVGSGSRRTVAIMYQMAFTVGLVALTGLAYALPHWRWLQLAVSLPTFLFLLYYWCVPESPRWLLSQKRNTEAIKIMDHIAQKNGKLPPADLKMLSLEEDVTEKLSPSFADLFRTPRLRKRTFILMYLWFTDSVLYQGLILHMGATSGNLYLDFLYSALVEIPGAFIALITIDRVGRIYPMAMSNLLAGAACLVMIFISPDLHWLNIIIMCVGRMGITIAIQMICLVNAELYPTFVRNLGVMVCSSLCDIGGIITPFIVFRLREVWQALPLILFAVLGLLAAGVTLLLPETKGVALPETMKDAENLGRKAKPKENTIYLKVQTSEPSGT
As to the kind of experiment: Uptake of aconitum alkaloids in hOCT1-transfected cells vs mock. The data set is classed as in vitro ADME. The conditions noted are these: 10 μm, 5 min.

For data set [2], the target named is T2, hOAT3 (Homo sapiens, UniProt Q8TCC7).
T2 sequence (Q8TCC7 1-542): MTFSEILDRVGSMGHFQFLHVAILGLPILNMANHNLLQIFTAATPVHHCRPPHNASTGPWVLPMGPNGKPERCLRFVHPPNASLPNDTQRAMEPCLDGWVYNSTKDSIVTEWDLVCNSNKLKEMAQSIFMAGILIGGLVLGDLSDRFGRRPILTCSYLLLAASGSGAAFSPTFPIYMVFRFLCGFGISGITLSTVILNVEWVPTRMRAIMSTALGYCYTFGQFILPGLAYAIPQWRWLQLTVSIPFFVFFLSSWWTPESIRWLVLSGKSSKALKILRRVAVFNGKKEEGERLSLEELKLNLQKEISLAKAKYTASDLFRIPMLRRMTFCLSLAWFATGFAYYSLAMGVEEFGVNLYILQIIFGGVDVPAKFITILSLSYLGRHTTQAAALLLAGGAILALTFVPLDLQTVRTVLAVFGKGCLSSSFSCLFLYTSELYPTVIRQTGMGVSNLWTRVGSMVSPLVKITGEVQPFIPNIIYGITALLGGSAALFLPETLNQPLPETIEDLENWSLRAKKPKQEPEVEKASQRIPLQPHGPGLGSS
As to the kind of experiment: Inhibition of 3H-ES uptake in hOAT3-transfected cells by liquorice ingredients. In kind it is in vitro ADME. A digest of the protocol: (§1)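 Transfected and mock cells were incubated 2 min at 37 °C with 200 nmol L−1 3H-ES plus test compound. The screen used a single 100 μmol L−1 concentration with reference inhibitors as positive controls, giving an inhibition rate (n = 3, mean ± sd). […] DMSO was <0.2%. Cells were stopped with cold DPBS, rinsed three times, lysed in 0.1 mol L−1 NaOH and counted by scintillation (dpm).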

Data set [3] has as its target T3, hOATP2B1 (Homo sapiens, UniProt O94956).
T3 sequence (O94956 1-709): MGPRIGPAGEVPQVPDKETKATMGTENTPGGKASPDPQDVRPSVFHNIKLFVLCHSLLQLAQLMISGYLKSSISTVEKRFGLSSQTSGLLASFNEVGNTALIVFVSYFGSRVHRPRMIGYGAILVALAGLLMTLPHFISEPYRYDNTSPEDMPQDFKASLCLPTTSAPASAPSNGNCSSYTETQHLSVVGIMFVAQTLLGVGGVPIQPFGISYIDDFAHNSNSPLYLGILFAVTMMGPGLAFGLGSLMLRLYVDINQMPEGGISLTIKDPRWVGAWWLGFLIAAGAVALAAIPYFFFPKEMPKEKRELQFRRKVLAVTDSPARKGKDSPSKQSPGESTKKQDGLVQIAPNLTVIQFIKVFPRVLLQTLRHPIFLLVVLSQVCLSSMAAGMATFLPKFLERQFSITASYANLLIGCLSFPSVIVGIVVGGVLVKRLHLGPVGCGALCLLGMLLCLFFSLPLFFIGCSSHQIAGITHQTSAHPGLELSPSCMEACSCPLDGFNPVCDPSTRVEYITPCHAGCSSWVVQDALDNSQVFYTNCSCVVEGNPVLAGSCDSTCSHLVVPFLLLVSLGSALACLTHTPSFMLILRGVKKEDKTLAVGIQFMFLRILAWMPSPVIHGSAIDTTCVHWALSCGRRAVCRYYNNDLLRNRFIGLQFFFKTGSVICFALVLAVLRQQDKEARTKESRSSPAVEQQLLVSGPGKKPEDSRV
In kind it is in vitro ADME. Particulars: for inhibition of hOATP2B1: screening at 100 μm. A digest of the protocol:
as §1

Data set [4] concerns the target T4, hOCT2 (Homo sapiens, UniProt O15244).
T4 sequence (O15244 1-555): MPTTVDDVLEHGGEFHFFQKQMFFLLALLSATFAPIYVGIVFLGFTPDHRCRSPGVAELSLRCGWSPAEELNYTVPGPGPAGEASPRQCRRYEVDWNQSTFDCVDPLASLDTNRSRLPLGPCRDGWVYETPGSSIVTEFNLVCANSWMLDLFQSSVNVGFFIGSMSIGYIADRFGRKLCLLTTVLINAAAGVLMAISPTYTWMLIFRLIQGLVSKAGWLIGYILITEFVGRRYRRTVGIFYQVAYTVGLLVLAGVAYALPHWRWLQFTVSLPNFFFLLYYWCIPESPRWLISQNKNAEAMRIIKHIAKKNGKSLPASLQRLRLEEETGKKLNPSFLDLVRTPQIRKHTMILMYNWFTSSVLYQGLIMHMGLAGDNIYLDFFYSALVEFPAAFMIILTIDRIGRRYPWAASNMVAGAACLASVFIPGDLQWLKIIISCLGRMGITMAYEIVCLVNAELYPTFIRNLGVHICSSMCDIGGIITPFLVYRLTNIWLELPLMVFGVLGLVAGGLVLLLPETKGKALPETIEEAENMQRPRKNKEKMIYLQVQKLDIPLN
Kind of data set: Inhibition of 14C-TEA uptake in hOCT2-transfected cells by liquorice ingredients. The data set is classed as in vitro ADME. Particulars: for inhibitory rate on hOCT2: 100 μm, 5 μmol L^−1 14C-TEA, 5 min.

For data set [5], the target named is T5, hOATP1B3 (Homo sapiens, UniProt Q9NPD5).
T5 sequence (Q9NPD5 1-702): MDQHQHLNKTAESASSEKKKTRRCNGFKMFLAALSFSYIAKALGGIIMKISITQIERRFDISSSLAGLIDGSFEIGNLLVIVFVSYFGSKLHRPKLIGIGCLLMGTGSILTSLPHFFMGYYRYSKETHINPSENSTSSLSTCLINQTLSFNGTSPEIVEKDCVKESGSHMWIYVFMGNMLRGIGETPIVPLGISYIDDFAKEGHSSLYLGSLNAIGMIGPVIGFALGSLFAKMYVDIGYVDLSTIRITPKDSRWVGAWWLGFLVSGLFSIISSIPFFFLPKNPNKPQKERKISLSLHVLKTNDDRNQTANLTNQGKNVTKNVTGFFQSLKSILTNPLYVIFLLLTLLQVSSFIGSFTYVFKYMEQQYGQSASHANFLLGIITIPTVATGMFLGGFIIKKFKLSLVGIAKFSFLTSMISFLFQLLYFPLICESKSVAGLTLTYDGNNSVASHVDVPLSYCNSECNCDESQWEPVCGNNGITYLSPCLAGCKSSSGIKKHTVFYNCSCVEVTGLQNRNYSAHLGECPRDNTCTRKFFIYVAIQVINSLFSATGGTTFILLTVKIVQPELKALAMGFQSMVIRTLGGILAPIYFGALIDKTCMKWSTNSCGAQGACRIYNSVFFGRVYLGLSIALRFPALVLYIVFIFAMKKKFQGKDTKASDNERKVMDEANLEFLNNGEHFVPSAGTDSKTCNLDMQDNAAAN
The data set is classed as in vitro ADME. Particulars: screening at 100 μm.

Data set [6] addresses T6, hOATP1B1 (Homo sapiens, UniProt Q9Y6L6).
T6 sequence (Q9Y6L6 1-691): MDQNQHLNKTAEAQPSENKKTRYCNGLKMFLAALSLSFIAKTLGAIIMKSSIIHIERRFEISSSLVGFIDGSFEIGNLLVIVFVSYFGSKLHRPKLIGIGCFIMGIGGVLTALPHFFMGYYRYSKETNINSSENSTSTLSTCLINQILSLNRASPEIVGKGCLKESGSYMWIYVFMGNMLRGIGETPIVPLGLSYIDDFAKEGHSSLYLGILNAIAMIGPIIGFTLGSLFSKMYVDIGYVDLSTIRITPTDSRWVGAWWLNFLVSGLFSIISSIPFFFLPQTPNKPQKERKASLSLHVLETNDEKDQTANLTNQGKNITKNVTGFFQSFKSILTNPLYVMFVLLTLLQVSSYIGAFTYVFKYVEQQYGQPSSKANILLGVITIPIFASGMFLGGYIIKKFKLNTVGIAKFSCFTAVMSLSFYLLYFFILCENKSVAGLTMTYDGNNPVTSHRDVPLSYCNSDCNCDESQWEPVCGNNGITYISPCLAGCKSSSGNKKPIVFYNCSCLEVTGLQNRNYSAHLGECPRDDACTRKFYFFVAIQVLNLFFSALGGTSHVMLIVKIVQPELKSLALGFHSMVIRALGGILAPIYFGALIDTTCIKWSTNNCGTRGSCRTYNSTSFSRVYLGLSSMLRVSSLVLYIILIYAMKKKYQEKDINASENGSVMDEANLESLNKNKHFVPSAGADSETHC
In kind it is in vitro ADME. Particulars: screening at 100 μm.

The target in data set [7] is T5, hOATP1B3. As to the kind of experiment: Uptake of aconitum alkaloids in hOATP1B3-transfected HEK293 cells vs mock. The data set is classed as in vitro ADME. Particulars: 10 μm, 2 min, HEK293-hOATP1B3 vs mock.
The target in data set [8] is T6, hOATP1B1. Kind of data set: Uptake of aconitum alkaloids in hOATP1B1-transfected HEK293 cells vs mock. The data set is classed as in vitro ADME. Particulars: 10 μm, 2 min. A digest of the protocol: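 HEK293-hOATP1B1 and mock cells were grown in DMEM with 10% FBS, seeded at 2 × 10^5/well and cultured 48 h. They were rinsed, preincubated 10 min at 37 °C in DPBS pH 7.4, then exposed to the alkaloid for 2 min at 37 °C. After three ice-cold DPBS rinses and methanol lysis, supernatants were measured by UPLC-MS/MS (positive MRM, sinomenine internal standard). Results were normalised to BCA protein; n = 3, t-test versus mock.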

Data set [9] is classed as in vivo, Sprague-Dawley (SD) rats. The conditions noted are these: pretreatment with the named substance, rats.

For `CCN1C[C@]2(COC)[C@H](O)C[C@H](OC)[C@@]34[C@@H]5C[C@@]6(O)[C@H](OC(=O)c7ccccc7)[C@@H]5[C@@](O)([C@@H]([C@H](OC)[C@H]23)[C@@H]14)[C@@H](O)[C@@H]6OC` [benzoylaconitine], the “concentration in HEK293–hOCT1, fold higher than control” value in data set [1] is around 2.3 fold.
For the compound `COC[C@@]12CC[C@H](OC)[C@]34C([C@H]([C@H](OC)[C@H]13)[C@]1(O)[C@H]3[C@@H](OC(=O)c5ccccc5)[C@](O)(C[C@H]34)[C@@H](OC)[C@@H]1O)N(C)C2` [benzoylhypaconitine], in [1], the “concentration in HEK293–hOCT1, fold higher than control” value was around 3.7 fold.
Same read-out and setting: to `COC[C@]12CN(C)C3[C@@H]4[C@H](OC)[C@H]1[C@@]3([C@@H](OC)C[C@H]2O)[C@@H]1C[C@@]2(O)[C@H](OC(=O)c3ccccc3)[C@@H]1[C@]4(O)[C@@H](O)[C@@H]2OC` [benzoylmesaconitine] belongs around 2.2 fold.
For the compound `CC1(C)[C@@H](O)CC[C@]2(C)[C@H]3C(=O)C=C4[C@@H]5C[C@@](C)(C(=O)O)CC[C@]5(C)CC[C@@]4(C)[C@]3(C)CC[C@@H]12` [glycyrrhetinic acid], in data set [2], the IC50 (usually the concentration at which inhibition is half-maximal) was determined as 1830 nM. In addition, in data set [3], the IC50 was found to be 1070 nM and the “inhibition of hOATP2B1” value was “strong inhibitors”. In addition, in data set [4], the midpoint of inhibition, the IC50, lay at 7410 nM and the “inhibitory rate on hOCT2” value amounted to 80.17%.
On to `COC[C@@]12CC[C@H](OC)[C@]34C(C([C@H](OC)[C@H]13)[C@]1(OC(C)=O)[C@H]3[C@@H](OC(=O)c5ccccc5)[C@](O)(C[C@H]34)[C@@H](OC)[C@@H]1O)N(C)C2` [hypaconitine], for which the “concentration in HEK293–hOCT1, fold higher than control” value in [1] is around 3.3 fold.
With `O=C(/C=C/c1ccc(O)cc1)c1ccc(O)cc1O` [isoliquiritigenin], the IC50 in data set [2] was determined as 2180 nM; in [4], 31400 nM.
Turning to `O=C(/C=C/c1ccc(O[C@@H]2O[C@H](CO)[C@@H](O)[C@H](O)[C@H]2O)cc1)c1ccc(O)cc1O` [isoliquiritin], in data set [5], the “inhibition of hOATP1B3” value was “strong inhibitors”. In addition, the “inhibition of hOATP2B1” value in [3] is “strong inhibitors”. Besides, the “inhibition of hOATP1B1” value in data set [6] is on record as “strong inhibitors”. In data set [4], the “inhibitory rate on hOCT2” value is on record as 71.9%.
For the compound `COC[C@]12CN(C)[C@@H]3[C@@H]4[C@H](OC)[C@H]1[C@@]3([C@@H](OC)C[C@H]2O)[C@@H]1C[C@@]2(O)[C@H](OC(=O)c3ccccc3)[C@@H]1[C@]4(OC(C)=O)[C@@H](O)[C@@H]2OC` [mesaconitine], the “concentration in hOATP1B3-transfected cells, fold of HEK293 mock cells” value in [7] was around 3.4 fold. In addition, the “concentration in HEK293–hOCT1, fold higher than control” value in data set [1] was “roughly 1.9 fold”. Further, in data set [8], the “concentration in hOATP1B1-transfected cells, fold of HEK293 mock cells” value is “approximately 2.7 fold”.
With `C=C[C@H]1C[N@@]2CC[C@H]1C[C@@H]2[C@@H](O)c1ccnc2ccc(OC)cc12` [quinidine, reference compound], in data set [9], the “Tmax of aconitine in the liver” value is given as “postponed”.
